Test results as given in ChEMBL document CHEMBL1122836, “Angiotensin converting enzyme inhibitors: structure-activity profile of 1-benzazepin-2-one derivatives” (J Med Chem, 1985).

How the values were obtained:
[1] = target: Angiotensin-converting enzyme (Homo sapiens, UniProt P12821); experiment: (§1) In vitro inhibitory activity against Angiotensin I converting enzyme
Canis familiaris [2] = experiment: In vivo inhibitory activity against Angiotensin I pressor response in normotensive dog after peroral administration; format: functional; settings: Canis lupus familiaris, po; read-out: ID50 (the source's name)
Rattus norvegicus [3] = experiment: Maximal changes in blood pressure recorded during the 4 day test period in spontaneous hypertensive rats, at 30 mg/kg peroral dose; format: functional; settings: route oral
How it was run: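 Spontaneously hypertensive rats dosed orally and blood pressure recorded over a 4-day test period. Readout is the maximal change in blood pressure (mm) with the oral dose noted; pressure also followed at 24 h after dosing.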

Rattus norvegicus [4] = experiment: In vivo inhibitory activity against Angiotensin I pressor response in normotensive rats after peroral administration; format: functional; settings: po, read-out: ID50 (the source's name)
[5] = target: T1, Angiotensin-converting enzyme (Rattus norvegicus, UniProt P47820); experiment: as §1
T1 sequence (P47820 whole entry): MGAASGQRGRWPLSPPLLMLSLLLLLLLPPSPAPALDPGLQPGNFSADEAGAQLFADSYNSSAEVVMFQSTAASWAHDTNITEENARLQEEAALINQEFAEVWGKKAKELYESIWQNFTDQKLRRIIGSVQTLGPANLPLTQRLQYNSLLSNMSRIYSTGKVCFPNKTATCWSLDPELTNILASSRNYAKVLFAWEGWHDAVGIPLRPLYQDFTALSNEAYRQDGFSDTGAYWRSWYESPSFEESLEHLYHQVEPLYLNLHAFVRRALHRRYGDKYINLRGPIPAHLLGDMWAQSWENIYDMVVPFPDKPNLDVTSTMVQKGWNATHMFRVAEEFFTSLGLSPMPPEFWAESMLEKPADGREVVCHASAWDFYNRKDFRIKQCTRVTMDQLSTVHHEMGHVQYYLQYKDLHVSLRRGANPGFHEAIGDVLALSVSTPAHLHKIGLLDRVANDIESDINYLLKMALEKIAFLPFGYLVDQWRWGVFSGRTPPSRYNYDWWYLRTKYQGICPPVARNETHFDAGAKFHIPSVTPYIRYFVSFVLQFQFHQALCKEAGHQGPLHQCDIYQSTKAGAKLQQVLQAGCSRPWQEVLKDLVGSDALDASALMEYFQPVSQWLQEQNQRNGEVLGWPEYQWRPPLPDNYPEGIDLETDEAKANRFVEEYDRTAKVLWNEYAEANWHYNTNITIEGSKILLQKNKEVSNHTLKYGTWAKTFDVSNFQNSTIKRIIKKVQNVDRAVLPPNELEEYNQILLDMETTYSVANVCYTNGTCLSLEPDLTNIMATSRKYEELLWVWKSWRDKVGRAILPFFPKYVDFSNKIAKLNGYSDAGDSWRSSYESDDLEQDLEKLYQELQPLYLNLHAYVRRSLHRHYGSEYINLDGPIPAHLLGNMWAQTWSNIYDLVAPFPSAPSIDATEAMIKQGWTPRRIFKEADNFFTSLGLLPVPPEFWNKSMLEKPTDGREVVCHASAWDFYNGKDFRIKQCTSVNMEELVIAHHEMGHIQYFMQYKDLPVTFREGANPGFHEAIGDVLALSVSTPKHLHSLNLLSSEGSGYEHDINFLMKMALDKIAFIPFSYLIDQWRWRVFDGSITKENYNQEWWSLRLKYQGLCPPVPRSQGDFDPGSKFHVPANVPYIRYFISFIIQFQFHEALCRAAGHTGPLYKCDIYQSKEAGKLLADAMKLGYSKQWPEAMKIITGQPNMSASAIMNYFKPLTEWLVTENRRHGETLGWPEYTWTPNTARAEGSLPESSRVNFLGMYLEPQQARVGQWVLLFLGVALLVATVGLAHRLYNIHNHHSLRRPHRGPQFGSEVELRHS

Rattus norvegicus [6] = experiment: Maximal changes in blood pressure recorded during the 4 day test period in spontaneous hypertensive rats, at 3 mg/kg peroral dose; format: functional; settings: route oral
How it was run: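 Spontaneously hypertensive rats dosed orally with test compound. Blood pressure was recorded over a 4-day test period. The value is the maximal change in blood pressure seen in that period, given in mm with the oral dose (mg/kg) in brackets.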

Canis familiaris [7] = experiment: In vivo inhibitory activity against Angiotensin I pressor response in normotensive dog after peroral administration, ecperiment 2; format: functional; settings: Canis lupus familiaris, po; read-out: ID50 (the source's name)
Rattus norvegicus [8] = experiment: Maximal changes in blood pressure recorded during the 4 day test period in spontaneous hypertensive rats, at 1 mg/kg peroral dose; format: functional; settings: route oral
Rattus norvegicus [9] = experiment: In vivo inhibitory activity against Angiotensin I pressor response in normotensive rats by peroral administration, experiment 2; format: functional; settings: po, read-out: ID50 (the source's name)
Canis familiaris [10] = experiment: In vivo inhibitory activity against Angiotensin I pressor response in normotensive dog after peroral administration, experiment 1; format: functional; settings: Canis lupus familiaris, po; read-out: ID50 (the source's name)

Angiotensin-converting enzyme (Homo sapiens, UniProt P12821), sequence (P12821 whole entry): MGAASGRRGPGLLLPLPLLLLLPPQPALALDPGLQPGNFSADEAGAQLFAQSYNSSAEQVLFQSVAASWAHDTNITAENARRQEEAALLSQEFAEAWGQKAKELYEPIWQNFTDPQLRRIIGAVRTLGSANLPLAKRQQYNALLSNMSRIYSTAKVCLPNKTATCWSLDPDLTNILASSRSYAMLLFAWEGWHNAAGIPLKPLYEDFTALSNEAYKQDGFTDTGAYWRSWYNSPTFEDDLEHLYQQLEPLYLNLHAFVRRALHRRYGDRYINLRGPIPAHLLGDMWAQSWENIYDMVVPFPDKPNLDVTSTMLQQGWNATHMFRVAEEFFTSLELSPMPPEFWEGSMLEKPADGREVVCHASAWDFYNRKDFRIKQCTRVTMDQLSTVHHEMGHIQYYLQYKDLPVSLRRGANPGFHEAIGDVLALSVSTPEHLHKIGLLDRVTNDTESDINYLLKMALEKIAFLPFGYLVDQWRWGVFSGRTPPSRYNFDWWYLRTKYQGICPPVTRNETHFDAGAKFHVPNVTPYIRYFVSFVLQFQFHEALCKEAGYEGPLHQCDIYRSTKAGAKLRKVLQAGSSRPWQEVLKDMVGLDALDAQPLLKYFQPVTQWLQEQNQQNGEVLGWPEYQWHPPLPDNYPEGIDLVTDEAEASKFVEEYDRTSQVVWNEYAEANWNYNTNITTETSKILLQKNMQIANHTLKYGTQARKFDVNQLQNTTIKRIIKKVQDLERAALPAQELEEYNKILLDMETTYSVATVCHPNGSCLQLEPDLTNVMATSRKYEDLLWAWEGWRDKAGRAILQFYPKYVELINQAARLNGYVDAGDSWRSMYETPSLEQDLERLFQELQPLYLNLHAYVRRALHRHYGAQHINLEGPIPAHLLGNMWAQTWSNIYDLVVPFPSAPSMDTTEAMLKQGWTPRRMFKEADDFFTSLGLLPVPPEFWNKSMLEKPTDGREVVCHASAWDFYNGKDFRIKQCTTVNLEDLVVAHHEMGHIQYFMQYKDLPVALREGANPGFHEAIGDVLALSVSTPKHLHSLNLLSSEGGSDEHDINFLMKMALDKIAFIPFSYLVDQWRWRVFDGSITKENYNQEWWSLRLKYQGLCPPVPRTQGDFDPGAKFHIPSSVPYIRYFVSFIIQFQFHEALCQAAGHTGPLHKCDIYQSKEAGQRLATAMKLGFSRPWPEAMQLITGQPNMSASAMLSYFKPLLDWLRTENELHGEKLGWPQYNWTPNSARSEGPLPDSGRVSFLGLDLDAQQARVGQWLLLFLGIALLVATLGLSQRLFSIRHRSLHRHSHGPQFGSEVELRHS

Compound | IC50 [1] | further results
O=C(O)CN1C(=O)[C@@H](N[C@@H](COCc2ccccc2)C(=O)O)CCc2ccccc21 | 10 nM | 
O=C(O)CN1C(=O)[C@@H](N[C@@H](Cc2ccccc2)C(=O)O)CCc2ccccc21 | 8.5 nM | 
CCOC(=O)[C@H](CCCCN)N[C@H]1CCc2ccccc2N(CC(=O)O)C1=O | 40 nM | 
NCCCC[C@H](N[C@H]1CCc2ccccc2N(CC(=O)O)C1=O)C(=O)O [LIBENZAPRIL] | 7 nM | ED50 (Canis familiaris [2]): 0.07 mg/kg; Delta blood pressure (Rattus norvegicus [3]): -69 mmHg; ED50 (Rattus norvegicus [4]): 1.7 mg/kg
CCC[C@H](N[C@H]1CCc2ccccc2N(CC(=O)O)C1=O)C(=O)O | 6 nM | 
O=C(O)CN1C(=O)[C@@H](N[C@@H](Cc2c[nH]c3ccccc23)C(=O)O)CCc2ccccc21 | 13 nM | 
CCCC[C@H](N[C@H]1CCc2ccccc2N(CC(=O)O)C1=O)C(=O)O | 5 nM | 
O=C(O)CN1C(=O)[C@@H](N[C@@H](CSCCc2ccccc2)C(=O)O)CCc2ccccc21 | 7 nM | 
CCCC[C@H](N[C@H]1CCc2ccccc2N(CC(=O)O)C1=O)C(=O)OCC | 2600 nM | 
CC(C)(C)OC(=O)NCCCC[C@H](N[C@H]1CCc2ccccc2N(CC(=O)O)C1=O)C(=O)O | 4 nM | 
CCOC(=O)[C@H](CCc1ccccc1)N[C@H]1CCc2ccccc2N(CC(=O)O)C1=O [BENAZEPRIL] |  | IC50 [5]: 1.7 nM; Delta blood pressure (Rattus norvegicus [6]): 50 mmHg; ED50 (Rattus norvegicus [4]): 0.1 mg/kg
CCOC(=O)[C@H](CCCCNC(=O)OCc1ccccc1)N[C@H]1CCc2ccccc2N(CC(=O)O)C1=O | 15 nM | 
CCOC(=O)[C@H](Cc1c[nH]c2ccccc12)N[C@H]1CCc2ccccc2N(CC(=O)O)C1=O | 540 nM | 
CCOC(=O)[C@H](CCc1ccccc1)N[C@@H](C)C(=O)N1CCC[C@H]1C(=O)O |  | ED50 (Canis familiaris [7]): 0.096 mg/kg; Delta blood pressure (Rattus norvegicus [8]): -35 mmHg; Delta blood pressure (Rattus norvegicus [6]): -54 mmHg; ED50 (Rattus norvegicus [4]): 0.14 mg/kg; ED50 (Rattus norvegicus [9]): 0.28 mg/kg; ED50 (Canis familiaris [10]): 0.15 mg/kg
O=C(O)CN1C(=O)[C@@H](N[C@@H](CCCCNC(=O)OCc2ccccc2)C(=O)O)CCc2ccccc21 | 13 nM | 
O=C(O)CN1C(=O)[C@@H](N[C@@H](CSc2ccccc2)C(=O)O)CCc2ccccc21 | 4 nM | 
COC(=O)[C@H](CC(C)C)N[C@H]1CCc2ccccc2N(CC(=O)O)C1=O | 1000 nM | 
CSCC[C@H](N[C@H]1CCc2ccccc2N(CC(=O)O)C1=O)C(=O)O | 6.5 nM | 
O=C(O)CN1C(=O)[C@@H](N[C@@H](CSCc2ccccc2)C(=O)O)CCc2ccccc21 | 2.9 nM | 
CC(C)C[C@H](N[C@H]1CCc2ccccc2N(CC(=O)O)C1=O)C(=O)O | 45 nM | 
